# Screening results: PubChem BioAssay, several laboratories
# Compounds with a hit are over-represented: about 2.1% of the library has one in this group of screens.
# RanGTP-Impb inh: inhibitors of RanGTP-importin-beta interaction, primary screen, biochemical, FRET, CFP-Ran, YFP-importin-beta, homogeneous. AID 2216. cell-free CFP-Ran/YFP-importin-beta FRET ratio. hit rate 1.1% among 300,000. inhibition, % (no concentration beside the values);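 active means more than half of the replicate wells show a fall in the fluorescence ratio signal beyond about 16%, limit read from the data, passing the limit was not always enough; inconclusive means exactly half of the replicate wells pass the set limit; inactive means fewer than half of replicates pass the limit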
# Hck-Nef inh: blocks Nef-activated human Hck kinase; inhibition, % at 20 µM; P08631; Recombinant Hck-YEEI plus Nef, Z-Lyte FRET kinase assay; hit rate 0.68% among 220,000;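 active means Hck-Nef kinase inhibition above about 50%, limit read from the data; inactive means inhibition below that limit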
# Runt-SMMHC FRET: inhibitors of human RUNX1 Runt domain binding to CBFb-SMMHC | Cerulean-Runt/Venus-CBFb-SMMHC FRET ratio 530/480, 1 h | hit rate 0.74% among 220,000 | AID 1434 | Q01196+Q13951 | inhibition, % at 20 µM;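 active means mean inhibition across duplicate retests at 20 µM reaching about 50%, limit read from the data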;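 further: inhibitors lower the FRET ratio by blocking Runt binding to CBFb-SMMHC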
# Tb hexokinase: blocks Trypanosoma brucei hexokinase 1 activity. recombinant TbHK1, G6PDH-coupled NADH A340. inhibition, % at 10 µM. hit rate 0.11% among 220,000. AID 1430;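 active means inhibition of 50% or more in the single-dose primary screen; inactive means inhibition below 50%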
# Runt-CBFb FRET: blocks binding of human RUNX1 Runt domain to CBFb; Q01196+Q13951; hit rate 0.46% among 220,000; AID 1496; Cerulean-Runt/Venus-CBFb FRET ratio 530/480, 1 h; inhibition, % at 20 µM;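 active means inhibition over about 50% at 20 µM in the single-dose screen, limit read from the data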
#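 test system = Cerulean-Runt domain fusion protein, energy donor | probe or stimulus = Venus-CBFb binding partner, 100 nM | incubation = two 1 h room-temperature incubations shielded from light | detection = fluorescence energy transfer, 422 nm excitation, 530/480 nm emission | measure = loss of energy transfer signal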
# p97 ATPase inh: blocks human p97 ATPase activity; hit rate 0.42% among 220,000; inhibition, % at 8 µM; P55072; recombinant p97 ATPase, Kinase-Glo ATP luminescence, 3 h; in the data active means inhibition above about 15%
# p97 inh conf: confirmation of human p97 ATPase inhibitors; inhibition, % at 8 µM; shares compounds with p97 ATPase inh; recombinant p97 ATPase, Kinase-Glo ATP luminescence; hit rate 44% among 760; AID 1517;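 active means percent inhibition of p97 ATPase above a set limit, the primary screen's mean plus 3 SD, cut at about 15% in these data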
# Runt-CBFb TRFRET: Runt-CBFb binding inhibition | shares compounds with Runt-CBFb FRET | TR-FRET RUNX1 Runt domain-CBFb binding | hit rate 20% among 480 | AID 1502 | inhibition, % at 20 µM; in the data active means inhibition above about 40%
# Hck-Nef confirm: confirmation of Hck-Nef kinase inhibitors; hit rate 28% among 1,300; AID 463188; Recombinant Hck-YEEI:Nef, Z-Lyte FRET kinase assay; shares compounds with Hck-Nef inh; calls only at 10 µM;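 active means average inhibition of at least 50%, with Z-scores no higher than 3 in both the phospho-tyrosine peptide and fluorescence counterscreens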
# Hits are given with their value; . = inactive; ? = inconclusive; / = not tested or not shown; + = active, no number.
SMILES,RanGTP-Impb inh,Hck-Nef inh,Runt-SMMHC FRET,Tb hexokinase,Runt-CBFb FRET,p97 ATPase inh,p97 inh conf,Runt-CBFb TRFRET,Hck-Nef confirm
CCOC(=O)c1sc(Nc2nc3c(F)cccc3s2)cc1C,.,.,148.1,.,97.9,.,/,.,/
Cc1cccc(C)c1OCC(O)CNC(C)(C)C (stereo unspecified),.,.,.,.,.,.,/,/,/
CC(C)N1CCc2c(sc(N)c2C#N)C1,68,/,142,/,59,/,/,.,/
CCn1c2ccccc2c2c3ncc4cccn4c3ccc21,68,95,88,.,.,15,.,/,.
COC(=O)C1=CN(c2ccc(Cl)cc2)C=C(C(=O)OC)C1c1ccc([N+](=O)[O-])cc1,.,/,/,/,/,/,/,/,/
CC(=O)Nc1sc(N/N=C\c2ccc(O)cc2)nc1-c1cccs1,.,60,.,.,.,16,23,/,.
COc1ccc(-c2nc(-c3ccc(O)cc3O)cs2)cc1OC,.,61,.,.,.,17,19,/,+
CN(C)S(=O)(=O)c1cccc(NC(=S)N/N=C/c2ccc(O)c(O)c2O)c1,.,91,.,.,.,16,20,/,+
CCOC(=O)c1c(/N=C/N(C)C)sc(/C=N/Nc2ccccc2)c1-c1ccc(Cl)cc1,.,.,119.1,.,58.3,.,/,.,/
COc1ccccc1CCC(=O)Oc1ccc(C#N)cc1OC,.,/,/,/,/,/,/,/,/
S=C(NCc1ccco1)N1CCN(Cc2ccco2)CC1,.,.,.,.,/,.,/,/,/
O=C(Nc1ccc2c(c1)CCC2)c1ncoc1-c1ccccc1F,.,/,/,/,/,/,/,/,/
c1cc2c(cc1-c1csc(NNC3=NCCCCC3)n1)OCCO2,.,.,71,.,60,.,/,.,/
COc1ccc(-n2nc(C(=O)N(C)C)nc2-c2ccccc2)cc1,.,/,/,/,/,/,/,/,/
CC(C)Nc1ccc(Nc2ccnc3cc4ccccc4cc23)cc1,.,69,.,.,.,29,33,/,+
CCCSc1ccc(-c2nn(-c3ccccc3)cc2/C=C(/C#N)C(=O)NCCCOC)cc1,.,.,.,.,.,.,/,/,/
CCC(CC)NC(=O)COC(=O)CCC(=O)c1ccc(Cl)cc1,.,.,.,.,.,.,/,/,/
CN1C(=O)/C(=C\c2ccc(N(C)C)cc2)OC1=S,.,/,/,/,/,/,/,/,/
Cc1cc(C)c2c(n1)sc1c(O)cc(=O)[nH]c12,.,.,.,.,51.9,.,/,.,/
O=[N+]([O-])c1ccccc1NC(=S)N/N=C/c1ccc(O)c(O)c1,.,87,.,.,.,19,22,/,.
COc1ccc(/C=C/C(=O)c2c(O)ccc3c(C)cc(=O)oc23)cc1,?,.,.,.,.,.,/,/,/
Cc1nc(N)sc1-c1csc(NCc2ccccc2)n1,.,.,.,.,.,.,/,/,/
COc1ccccc1NS(=O)(=O)c1cc(NC(=O)c2sccc2C)ccc1N1CCCC1,.,.,.,.,51.3,.,/,.,/
Cc1ccc(Nc2nc(CSc3nnc(-c4cccnc4)n3-c3ccccc3C)cs2)cc1,.,.,.,.,.,.,/,/,/
COc1ccc(/C=N/NC(=O)c2cc(O)c(O)c(O)c2)cc1Cn1cc([N+](=O)[O-])cn1,.,50,.,.,54,17,31,.,.
C/C(=N\OCC(=O)Nn1c(=O)[nH]c2ccccc2c1=O)c1ccccc1,.,.,.,.,.,.,/,/,/
